This note sets out measurements from ChEMBL document CHEMBL1128310, “Antitumor imidazotetrazines. 32. Synthesis of novel imidazotetrazinones and related bicyclic heterocycles to probe the mode of action of the antitumor drug temozolomide” (J Med Chem, 1995).

Data set [1] deals with GM892A cell line. In words: (§1) In vitro cytotoxicity against human lymphoblastoid cell (GM892 A). The class given is functional, cell-based. In outline:
(§2)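 Mer⁻ GM892A cells in RPMI 1640 with 10% FCS and 1% L-glutamine, seeded at 0.8×10^5 cells/mL and exposed to a range of concentrations in DMSO (≤0.5%) for 72 h. At least three populations per concentration; duplicate cell counts after subtracting the seed number. Growth compared with solvent controls and IC50 (μM) derived.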

Data set [2] can be described thus: Ratio of cytotoxicity against Raji cells to that of GM892 A cells. The data set is classed as functional.
For another data set, the system named is Raji. In words: In vitro cytotoxicity against Raji cell line. The data set is classed as functional, cell-based. Conditions: Homo sapiens.
The next data set deals with TLX-5. Briefly: In vitro cytotoxicity against mouse TLX5 lymphoma cells. The class given is functional, cell-based. In outline:
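Mouse TLX5 lymphoma cells in exponential growth at 2×10^4 cells/mL in RPMI 1640 with 15% FCS, given drug in DMSO, triplicate wells per concentration, 72 h at 37 °C under 5% CO2. Electronic cell counting; percent of DMSO-control growth plotted and IC50 (μM) calculated.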

Data set [3] is described as follows: Half life for the hydrolysis of compound in buffers at pH 6.5, at 37 degrees Celsius in incubation mixture - d(A)-d(T) (10:1). The class given is ADME. In outline: (§3)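 Compound incubated at 37 °C in 0.1 M phosphate or 0.1 M sodium cacodylate buffer (pH 7.4 or 6.5) with homopolymer oligonucleotide or GMP/CMP, as equimolar nucleotide bases or 10-fold molar excess of bases. Loss of parent was followed by HPLC (0.5% acetic acid in water/methanol 70:30) over about three half-lives. Pseudo-first-order k from log peak area versus time; t1/2 = 0.693/mean k.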

A short description of data set [4]: Half life for the hydrolysis of compound in buffers at pH 7.4, at 37 degrees Celsius in incubation mixture - d(A)-d(T) (10:1). To be noted: buffer with d(A)-d(T) (10:1).
Data set [5] in a line: Mean rate constant for the hydrolysis of compound in buffers at pH 7.4, at 37 degrees Celsius in incubation mixture - d(A)-d(T) (1:1). The class given is ADME. To be noted: buffer. In outline:
(§4)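 Compound incubated at 37 °C in 0.1 M phosphate or 0.1 M sodium cacodylate buffer (pH 7.4 or 6.5) with homopolymer oligonucleotide or GMP/CMP, as equimolar nucleotide bases or 10-fold molar excess of bases. Parent peak followed by HPLC for about three half-lives. Pseudo-first-order k from log(peak area) versus time, at least 10 points per run, averaged over replicate runs.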

A short description of data set [6]: Mean rate constant for the hydrolysis of compound in buffers at pH 7.4 at 37 degrees Centigrade in incubation mixture - d(A)-d(T) (10:!). The class given is ADME. Conditions: buffer. In outline: as §4
For data set [7], the system named is GM892A cell line. In words: In vitro cytotoxicity against human lymphoblastoid cell line (GM892 A). The class given is functional, cell-based. In outline: as §2
Data set [8] can be described thus: Mean rate constant for the hydrolysis of compound in buffers at pH 7.4, at 37 degrees Celsius in incubation mixture - 5'-GMP/5'-CMP (1:1). The data set is classed as ADME. To be noted: buffer. In outline:
as §4

The nature of data set [9]: Mean rate constant for the hydrolysis of compound in buffers at pH 7.4, at 37 degrees Celsius in incubation mixture - d(A)-d(T) (10:1). Conditions: buffer.
The nature of data set [10]: Half life for the hydrolysis of compound in buffers at pH 7.4, at 37 degrees Centigrade in incubation mixture - d(G)-d(C) (10:1). The data set is classed as ADME. In outline:
as §3

Data set [11] can be described thus: Half life for the hydrolysis of compound in buffers at pH 7.4, at 37 degrees Centigrade in incubation mixture - 5'-GMP/5'-CMP (1:1). The data set is classed as ADME. To be noted: buffer with 5'-GMP/5'-CMP (1:1). In outline: as §3
Data set [12] in a line: Half life for the hydrolysis of compound in buffers at pH 7.4 at 37 degrees Celsius in incubation mixture - d(A)-d(T) (10:!). The class given is ADME. Conditions: buffer with d(A)-d(T) (10:1). In outline: as §3
A short description of data set [13]: Half life for the hydrolysis of compound in buffers at pH 6.5, at 37 degrees Celsius in incubation mixture - d(G)-d(C) (10:1). The data set is classed as ADME. In outline: as §3
Data set [14] is described as follows: Half life for the hydrolysis of compound in buffers at pH 7.4, at 37 degrees Celsius in incubation mixture - d(G)-d(C) (1:1). The class given is ADME. To be noted: buffer with d(G)-d(C) (1:1). In outline: as §3
Data set [15] in a line: Mean rate constant for the hydrolysis of compound in buffers at pH 7.4, at 37 degrees Celsius in incubation mixture - d(G)-d(C) (1:1). Conditions: buffer. The class given is ADME. In outline: as §4
Data set [16] in a line: Half life for the hydrolysis of compound in buffers at pH 7.4, at 37 degrees Celsius in incubation mixture - d(A)-d(T) (1:1). The data set is classed as ADME. Conditions: buffer with d(A)-d(T) (1:1). In outline: as §3
Data set [17] has as its system GM892A cell line. The description is as §1. The data set is classed as functional, cell-based. The source holds these as a separate data set.
Data set [18] has as its system GM892A cell line. Briefly: In vitro cytotoxicity against human lymphoblast cell line (GM892 A). The class given is functional, cell-based. In outline:
as §2

Broadly, the IC50 is the concentration needed to halve the response being measured. Low values mean greater potency in that assay, high ones weaker potency in that assay. `CN(C)/N=N/c1[nH]cnc1C(N)=O` [DACARBAZINE]: the IC50 with GM892A cell line [1] stood at 14 µM; with Raji, 128 µM. Besides, the Ratio in [2] is recorded as 9.
`NC(=O)c1cccc2c(=O)n(-c3ccccc3)nnc12` registered a 50% inhibitory concentration (IC50) in the data set on TLX-5 of more than 500 µM.
On the same count and under the same terms, in the case of `NC(=O)c1ccc2c(=O)n(-c3ccccc3)nnc2c1` it was 140 µM.
Still for that read-out and setting: to `CCn1nnc2c(C(N)=O)cccc2c1=O` belongs 325 µM; to `NC(=O)c1cccc2c(=O)n(CCCl)nnc12`, 225 µM; to `NC(=O)c1cccc(NC(=O)c2ncn3c(=O)n(CCCl)nnc23)c1`, 35 µM.
Still for that read-out and setting: to `Nc1nc(O)cc(-c2ccc(NC(=O)c3ncn4c(=O)n(CCCl)nnc34)cc2)n1` belongs 25 µM.
A word on the half-life: it is the time in which the quantity being followed falls by half. For `NC(=O)c1ncn2c(=O)n(CCCl)nnc12` [MITOZOLOMIDE], the T1/2 in [3] (buffer) turned out to be 5.777 h; in [10] (buffer), 0.947 h; in data set [13] (buffer) it was 5.747 h. Besides, the half-life in [3] (buffer with d(A)-d(T) (10:1)) is 7.45 h; in data set [4] it was 1.24 h; in data set [10] (buffer with d(G)-d(C) (10:1)) it was 1.27 h; in [11], 1.18 h; in data set [12], 0.947 h; in data set [13] (buffer with d(G)-d(C) (10:1)) it was 7.5 h. Further, the half-life worked out at 1.22 h in [14] and 1.26 h in [16]. Further, the Mean rate constant was 0.00915 min⁻¹ in [5]; 0.0122 min⁻¹ in data set [6]; 0.00979 min⁻¹ in [8]; 0.00932 min⁻¹ in data set [9]; 0.0094 min⁻¹ in data set [15]. Further, the half-inhibitory concentration (IC50) is 4.8 µM in the data set on GM892A cell line [7], 2.5 µM in the data set with TLX-5 and 39 µM in the data set with Raji. The Ratio in data set [2] is given as 8.1.
Turning to `Cn1nnc2c(C(N)=O)cnn2c1=O`, the Ratio in data set [2] stood at 51. Moreover, the figures for the 50% inhibitory concentration (IC50) with GM892A cell line [17] and with Raji were 5.3 µM and 270 µM, respectively.
Take `Cn1nnc2c(C(=O)NCCCN(CCCN)CCCCN)ncn2c1=O`: the IC50 in the data set with GM892A cell line [17] and in the data set with Raji was more than 500 µM each time.
On to `NC(=O)c1ccccc1NC(=O)c1ncn2c(=O)n(CCCl)nnc12`, for which half-maximal inhibition in the data set on TLX-5 (IC50) required 13 µM.
On the same count and under the same terms, in the case of `Cn1nnc2cc(C(N)=O)ccc2c1=O` it was 380 µM; in that of `O=C(Nc1ccccc1)c1ncn2c(=O)n(CCCl)nnc12`, 1.25 µM.
Turning to `CNC(=O)c1nnc2c(O)n(C)nnc1-2`, the IC50 in the data set with GM892A cell line [17] and in the data set with Raji was more than 500 µM each time.
`NC(=O)c1ccc(NC(=O)c2ncn3c(=O)n(CCCl)nnc23)cc1` displayed an IC50 with TLX-5 of 37 µM.
`Cn1nnc2c(C(N)=O)ncn2c1=O` [TEMOZOLOMIDE]: the IC50 was found to be 5 µM with TLX-5, 7.6 µM in the data set with GM892A cell line [18] and 175 µM in the data set on Raji. Further, the Ratio in data set [2] is 23.
Turning to `NC(=O)Cn1nnc2c(C(N)=O)cccc2c1=O`, the IC50 in the data set with TLX-5 is more than 500 µM.
As for `CCn1nnc2c(C(N)=O)ncn2c1=O`, the Ratio in data set [2] worked out at 2.4. Besides, the IC50 in the data set on GM892A cell line [17] is 180 µM; in the data set with Raji it was 435 µM.
`NC(=O)c1ccc2c(=O)n(CCCl)nnc2c1` displayed an IC50 in the data set on TLX-5 of 350 µM.
`NC(=O)c1cccc2c(O)nnnc12` registered an IC50 in the data set with TLX-5 of 400 µM.
Same read-out and setting: in the case of `CCn1nnc2cc(C(N)=O)ccc2c1=O` it was 108 µM.
Same read-out and setting: in the case of `Cn1nnc2c(C(N)=O)cccc2c1=O` it was more than 500 µM.
As to `CN(N=O)C(N)=O.Cl.Cl.Cl`, the Ratio in data set [2] is on record as 7.4. For the same compound, the 50% inhibitory concentration (IC50) was 35 µM with GM892A cell line [17] and 259 µM in the data set on Raji.
`NC(=O)c1ccc(NC(=O)c2ncn3c(=O)n(CCCl)nnc23)c(C(N)=O)c1` showed an IC50 in the data set on TLX-5 of 375 µM.
On the same count and under the same terms, to `O=C(O)c1ncn2c(=O)n(CCCl)nnc12` belongs 15.8 µM.
